CSN deneddyl inh: CSN deneddylation inhibition; inhibition, % at 12.5 µM; Q92905; Purified CSN, SCF-Nedd8-OG deneddylation, fluorescence polarization; actives 0.38% (n = 360,000);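 active means pattern-corrected inhibition above about 35%, with an unprinted fluorescence ratio check between 0.5 and 1.5, limit read from the data, passing the limit was not always enough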
Target sequence (Q92905 whole entry, looked up, one chain of several): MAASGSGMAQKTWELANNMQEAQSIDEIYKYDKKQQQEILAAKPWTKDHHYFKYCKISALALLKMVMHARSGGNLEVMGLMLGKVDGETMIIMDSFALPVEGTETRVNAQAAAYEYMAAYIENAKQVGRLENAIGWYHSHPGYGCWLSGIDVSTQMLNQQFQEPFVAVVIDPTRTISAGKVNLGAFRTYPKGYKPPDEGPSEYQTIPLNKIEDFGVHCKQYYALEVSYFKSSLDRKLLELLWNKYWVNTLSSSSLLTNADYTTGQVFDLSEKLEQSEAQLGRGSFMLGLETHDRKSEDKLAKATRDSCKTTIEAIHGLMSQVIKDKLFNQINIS
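Material: purified human Csn5 enzyme expressed in HEK293T cells / Medium: Tris buffer pH 7.5, NaCl, DTT, Tween-20, trehalose, ovalbumin / Compound dosing: 12.5 µM single point / Schedule: 90 min incubation of compound, enzyme and substrate at room temperature / Signal: fluorescence polarization of the substrate / Control set: no-enzyme wells high, enzyme-with-substrate wells low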
LEDGF integ inh: blocks HIV-1 LEDGF/p75-dependent DNA integration; AID 743269; TR-FRET IN-LEDGF/p75 DNA integration, Eu/Cy5; actives 0.64% (n = 370,000); inhibition, % at 3.7 µM;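 active means inhibition above the screen-wide mean plus 3 SD, cut at about 13% in these data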;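 further: signal is the Cy5 over europium emission ratio at 671 and 618 nm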
ATG4B inh: ATG4B (human) cysteine protease inhibition | ATG4B cleavage of LC3-PLA2, NBD-HPC fluorescence, 1 h | Q9Y4P1 | actives 0.51% (n = 340,000) | inhibition, % at 8.33 µM | AID 504462; in the data active means inhibition above about 40%
rCAG binder-1: molecules binding r(CAG) RNA repeats. r(CAG) RNA repeat, TO-PRO-1 dye displacement fluorescence. inhibition, % at 3 µM. actives 1.3% (n = 370,000);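 active means inhibition above the plate cutoff, the mean of all test compounds on that plate plus 3 SD, cut at about 35% in these data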;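 further: higher means more dye released from RNA so lower well fluorescence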
MBD2 DNA inh: MBD2-methylated oligo binding inhibition | actives 0.31% (n = 370,000) | AID 686964 | TR-FRET, MBD2 binding to methylated oligonucleotide | inhibition, % at 4.4 µM | Q9UBB5; in the data active means inhibition above about 13%
UHRF1 MBD2 ctr: human UHRF1 methylated DNA binding inhibitors | UHRF1 binding to methylated oligo, TR-FRET | inhibition, % at 4.4 µM | actives 0.75% (n = 370,000); in the data active means inhibition above about 21%;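 further: UHRF1 SRA domain binding a hemimethylated CpG hairpin DNA probe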
rCAG binder conf: r(CAG) RNA repeat binding, confirmation; actives 70% (n = 4,300); AID 652065; TO-PRO-1 dye displacement fluorescence; inhibition, % at 3 µM; shares compounds with rCAG binder-1;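 active means inhibition above a per-plate cutoff, the mean inhibition of sample wells plus 3 SD, cut at about 35% in these data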;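 further: loss of TO-PRO-1 fluorescence as compound displaces dye from 1x1 AA loop RNA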
dCAG dye counter: disrupts DNA CAG TO-PRO-1 complex, flagging rCAG hits. d(CAG) DNA oligo TO-PRO-1 dye displacement, fluorescence. shares compounds with rCAG binder-1. inhibition, % at 3 µM. actives 94% (n = 4,300);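 active means inhibition above its plate's cutoff, the mean test-well inhibition plus 3 SD, cut at about 4.8% in these data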;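 further: hits displace the dye from DNA and so lower well fluorescence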
dCAG dye DR: DNA CAG dye complex inhibition, dose response counter-screen; actives 20% (n = 250); DNA CAG/GTC duplex TO-PRO-1 dye displacement fluorescence; shares compounds with rCAG binder-1; AID 686960; IC50, µM; in the data active means IC50 below about 10 µM
dCAG TOPRO ctr: inhibits DNA CAG/GTC TO-PRO-1 complex, rCAG binder counter-screen; shares compounds with rCAG binder-1; d(CAG) DNA duplex TO-PRO-1 dye displacement, fluorescence; IC50, µM; actives 80% (n = 30); AID 720649
rCAG binder-2: r(CAG) repeat RNA binding, TO-PRO-1 displacement; shares compounds with rCAG binder-1; r(CAG) RNA TO-PRO-1 dye displacement, fluorescence; IC50, µM; actives 100% (n = 30)
Each line names hits and unclear results; the compound was inactive in the other large screens (follow-up assays come after a bar, where shown). Shown are actives, neighbours in structure and some others; about 3.1% of the full set was active somewhere. Unless noted, how the calls were made is not given here.

CCOC(=O)C1CCCN(c2nc3ccccc3nc2NS(=O)(=O)c2ccc(C)cc2)C1 (stereo unspecified)	rCAG binder-1 61.8 | rCAG binder conf 58.2 | dCAG dye counter 14.6
CC(C)S(=O)(=O)C1=NSC2=NC(=O)/C(=C\c3ccc(-c4cccc(C(=O)O)c4)o3)C(=N)N21	rCAG binder-1 72 | rCAG binder conf 74 | dCAG dye counter 29 | dCAG dye DR inactive | dCAG TOPRO ctr 1.3 | rCAG binder-2 0.33
O=S(c1cc(Cl)cc(Cl)c1O)c1cc(Cl)cc(Cl)c1O	rCAG binder-1 40.4 (no result: ATG4B inh) | rCAG binder conf 44.2 | dCAG dye counter 10.8 | dCAG dye DR 9.37
Cc1nc(SCc2ccc(F)cc2)n[nH]1	none
O=C(CN(C(=O)OCC1c2ccccc2-c2ccccc21)[C@@H](Cc1ccccc1)C(=O)O)OCc1ccc(C(=O)NCc2ccccc2)cc1	rCAG binder-1 60.8 (no result: CSN deneddyl inh, ATG4B inh) | rCAG binder conf 69.6 | dCAG dye counter 27.4 | dCAG dye DR inactive
Oc1ccc(/C=N/Nc2ccnc3cc(Cl)ccc23)c(O)c1O	rCAG binder-1 38 | rCAG binder conf 59 | dCAG dye counter 28 | dCAG dye DR inactive
Cc1cccc(C(=O)Nc2nc3ncccn3c2-c2ccc(F)cc2)c1	none (no result: CSN deneddyl inh, ATG4B inh)
CCc1ccc(N=C2NC(=O)/C(=C/c3ccc(OCC(=O)O)cc3)S2)cc1	rCAG binder-1 48.6 | rCAG binder conf 40.3 | dCAG dye counter 10.1
Cc1cc(C)cc(NS(=O)(=O)c2ccc(NC(=O)C3CCCCC3C(=O)O)cc2)c1 (stereo unspecified)	rCAG binder-1 36 | rCAG binder conf inactive | dCAG dye counter 4.8
CCC[C@H]1[C@@H](NS(=O)(=O)c2ccccc2[N+](=O)[O-])CC[C@@]23CCCN2C(=O)CCC[C@@H]13	none (no result: CSN deneddyl inh, ATG4B inh, rCAG binder-1)
NS(=O)(=O)c1cccc(Nc2nc3ccccc3nc2NS(=O)(=O)c2ccc(Cl)cc2)c1	rCAG binder-1 89.7 | rCAG binder conf 88.6 | dCAG dye counter 67.6
CCc1ccc([C@@H]2CC=C(C(=O)O)[C@H](c3ccc(F)cc3)N2S(=O)(=O)c2ccc(C)cc2)cc1	rCAG binder-1 80.1 | rCAG binder conf 62.1 | dCAG dye counter 24.2
O=C(/C=C(\Nc1ccc(F)cc1)c1ccccc1)c1ccccc1	none (no result: CSN deneddyl inh, ATG4B inh)
Cc1cccc(NC(=S)NN2CCOCC2)c1C	none
c1ccc(CCSc2nnc(-c3cccnc3)n2Cc2ccccc2)cc1	none (no result: CSN deneddyl inh, ATG4B inh)
CSc1nsc2nc(=O)c(/C=C3\C(C)=Nc4ccccc43)c(N)n12	rCAG binder-1 42 | rCAG binder conf inactive | dCAG dye counter 4.7
Cc1ccc(NC(=S)N(Cc2ccc(Br)cc2)Cc2ccc(C(=O)O)cc2)cc1C	rCAG binder-1 54 | rCAG binder conf 71 | dCAG dye counter 31 | dCAG dye DR inactive | dCAG TOPRO ctr 4.6 | rCAG binder-2 2
Cc1cc(-c2n[nH]c(=S)n2N=Cc2cccc(Oc3ccccc3)c2)n[nH]1	rCAG binder-1 45.7 (no result: CSN deneddyl inh, ATG4B inh) | rCAG binder conf inactive | dCAG dye counter 7.9
CC(C)(C)c1ccc(CC(=O)N2CCC2(C)C(=O)NS(=O)(=O)c2cccc(F)c2)cc1 (stereo unspecified)	rCAG binder-1 39 (no result: ATG4B inh) | rCAG binder conf inactive | dCAG dye counter 5.4
Cc1ccc(C(=O)Nc2ccccc2C(=O)NC(Cc2ccccc2)C(=O)O)cc1 (stereo unspecified)	rCAG binder-1 42.8 | rCAG binder conf 38.3 | dCAG dye counter 8.7
Cc1nc(NC(=O)c2ccccc2)sc1-c1csc(N)n1	none
CCc1ccc([C@@H]2CC=C(C(=O)O)[C@H](c3ccccc3)N2S(=O)(=O)c2ccc(C)cc2)cc1	rCAG binder-1 76.2 | rCAG binder conf 66.9 | dCAG dye counter 27.4
